Assay results reported in ChEMBL document CHEMBL1142952, “Design, synthesis, and activity of 2-imidazol-1-ylpyrimidine derived inducible nitric oxide synthase dimerization inhibitors” (J Med Chem, 2007).
The source made the active and inactive calls. The rule behind the calls is not given here.

Experiments:
[1] = target: Nitric oxide synthase, inducible (Homo sapiens, UniProt P35228); assay: Inhibition of cytokine-induced iNOS expressed in human A172 cells assessed as inhibition of NO formation; type: cell-based, A 172
[2] = target: Nitric oxide synthase, inducible (Rattus norvegicus) (UniProt Q06518); assay: Activity against rat cerebellum iNOS upto 1 uM
BSC-1 [3] = assay: Selectivity ratio, IC50 for bcNOS/IC50 for iNOS using vaccinia virus-induced system in BSC1 cells; type: cell-based; conditions: Homo sapiens
Method in brief: (§1)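 For each compound, the IC50 against bcNOS (b/i) or ecNOS (e/i) is divided by the iNOS IC50 from the same BSC-1 vaccinia system.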

[4] = Inhibition of vaccinia virus system-induced human NOS expressed in BSC1 cells; type: cell-based; conditions: bsc-1
BSC-1 [5] = assay: Selectivity ratio, IC50 for ecNOS/IC50 for iNOS using vaccinia virus-induced system in BSC1 cells; type: cell-based; conditions: Homo sapiens; method in brief: as §1

Chain of Nitric oxide synthase, inducible (P35228 whole entry): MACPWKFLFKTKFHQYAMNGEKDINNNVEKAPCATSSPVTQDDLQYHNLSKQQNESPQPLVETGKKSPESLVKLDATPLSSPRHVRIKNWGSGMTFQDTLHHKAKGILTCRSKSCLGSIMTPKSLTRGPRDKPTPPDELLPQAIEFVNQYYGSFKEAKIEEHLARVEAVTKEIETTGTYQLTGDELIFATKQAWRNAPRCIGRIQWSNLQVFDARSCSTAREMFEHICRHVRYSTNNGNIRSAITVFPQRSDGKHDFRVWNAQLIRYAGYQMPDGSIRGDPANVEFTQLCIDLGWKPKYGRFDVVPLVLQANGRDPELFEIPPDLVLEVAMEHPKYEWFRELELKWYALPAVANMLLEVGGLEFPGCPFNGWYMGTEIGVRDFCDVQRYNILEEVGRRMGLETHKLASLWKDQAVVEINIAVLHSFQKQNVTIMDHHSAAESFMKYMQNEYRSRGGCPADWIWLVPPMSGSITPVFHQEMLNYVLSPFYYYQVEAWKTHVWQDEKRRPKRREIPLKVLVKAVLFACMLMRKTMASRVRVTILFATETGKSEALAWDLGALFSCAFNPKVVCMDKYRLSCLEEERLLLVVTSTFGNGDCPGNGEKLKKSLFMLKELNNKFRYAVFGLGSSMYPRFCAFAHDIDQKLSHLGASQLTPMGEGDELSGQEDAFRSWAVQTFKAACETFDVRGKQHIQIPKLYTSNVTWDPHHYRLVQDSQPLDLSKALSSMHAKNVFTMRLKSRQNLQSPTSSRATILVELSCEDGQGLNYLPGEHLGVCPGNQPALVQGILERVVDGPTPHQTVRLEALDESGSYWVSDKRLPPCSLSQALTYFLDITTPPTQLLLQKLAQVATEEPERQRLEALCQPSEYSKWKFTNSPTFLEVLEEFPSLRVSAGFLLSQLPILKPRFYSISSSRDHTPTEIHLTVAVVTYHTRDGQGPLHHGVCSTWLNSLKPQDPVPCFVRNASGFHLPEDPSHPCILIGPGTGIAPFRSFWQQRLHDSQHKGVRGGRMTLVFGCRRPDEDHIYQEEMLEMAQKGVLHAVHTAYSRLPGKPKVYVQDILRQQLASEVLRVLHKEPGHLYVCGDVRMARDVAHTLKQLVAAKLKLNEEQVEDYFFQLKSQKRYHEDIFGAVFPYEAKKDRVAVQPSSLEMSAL
Chain of Nitric oxide synthase, inducible (Rattus norvegicus) (Q06518 whole entry): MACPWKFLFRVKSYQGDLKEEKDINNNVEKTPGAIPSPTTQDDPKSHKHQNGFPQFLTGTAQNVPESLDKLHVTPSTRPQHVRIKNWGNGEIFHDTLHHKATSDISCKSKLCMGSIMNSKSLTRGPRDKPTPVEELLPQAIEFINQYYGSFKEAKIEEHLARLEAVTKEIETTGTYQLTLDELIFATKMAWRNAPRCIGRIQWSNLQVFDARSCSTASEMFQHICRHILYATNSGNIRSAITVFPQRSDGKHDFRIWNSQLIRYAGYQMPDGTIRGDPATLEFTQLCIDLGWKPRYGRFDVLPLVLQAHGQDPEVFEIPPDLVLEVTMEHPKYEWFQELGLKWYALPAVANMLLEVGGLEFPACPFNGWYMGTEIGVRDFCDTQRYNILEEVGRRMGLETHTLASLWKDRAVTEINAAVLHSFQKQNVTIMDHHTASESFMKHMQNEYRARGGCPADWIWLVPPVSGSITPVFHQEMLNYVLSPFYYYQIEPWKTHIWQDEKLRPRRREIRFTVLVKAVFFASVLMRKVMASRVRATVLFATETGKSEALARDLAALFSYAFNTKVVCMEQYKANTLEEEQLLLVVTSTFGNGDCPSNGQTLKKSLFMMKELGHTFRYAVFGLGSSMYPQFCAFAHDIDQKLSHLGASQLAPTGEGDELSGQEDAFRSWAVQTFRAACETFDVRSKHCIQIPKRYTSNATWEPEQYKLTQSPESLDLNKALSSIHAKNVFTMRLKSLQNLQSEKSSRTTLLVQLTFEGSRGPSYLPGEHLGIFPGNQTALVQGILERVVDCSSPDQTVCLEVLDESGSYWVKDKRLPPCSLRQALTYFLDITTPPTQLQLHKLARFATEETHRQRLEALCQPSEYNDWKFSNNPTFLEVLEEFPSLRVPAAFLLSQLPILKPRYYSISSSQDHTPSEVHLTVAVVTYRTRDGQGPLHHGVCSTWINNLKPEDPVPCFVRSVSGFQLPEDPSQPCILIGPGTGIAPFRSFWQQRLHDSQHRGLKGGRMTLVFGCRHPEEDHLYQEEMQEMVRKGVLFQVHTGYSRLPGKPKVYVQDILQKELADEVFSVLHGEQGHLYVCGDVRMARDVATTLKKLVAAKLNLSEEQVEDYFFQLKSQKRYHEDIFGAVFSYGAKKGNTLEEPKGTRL

| Compound | IC50 [1] [nM] | Activity [2] | Ratio IC50 (BSC-1 [3]) | IC50 [4] [nM] | Ratio IC50 (BSC-1 [5]) |
| --- | --- | --- | --- | --- | --- |
| O=C(CC1CCCCN1c1ccnc(-n2ccnc2)n1)Nc1ccc2c(c1)OCO2 (stereo not given) | > 100 | inactive |  |  |  |
| O=C(CC1CCCCN1c1ccnc(-n2ccnc2)n1)NCc1ccco1 (stereo not given) | 63 | inactive | 13 | 260 | 140 |
| O=C(CC1CCCCN1c1cc(-n2ccnc2)ncn1)NCc1ccc2c(c1)OCO2 (stereo not given) | 10 | inactive | 19 | 100 | > 1000 |
| O=C(CC1CN(Cc2ccccc2)CCN1c1ccnc(-n2ccnc2)n1)NCc1ccc2c(c1)OCO2 (stereo not given) | 1 | inactive | 7 | 13 | 770 |
| COC(=O)N1CCN(c2ccnc(-n3ccnc3)n2)[C@H](CC(=O)NCc2ccc3c(c2)OCO3)C1 | 34 | inactive |  | > 1000 |  |
| O=C(CC1CN(C(=O)NCc2ccccc2)CCN1c1ccnc(-n2ccnc2)n1)NCc1ccc2c(c1)OCO2 (stereo not given) | 0.96 | inactive | 4 | 72 | 490 |
| O=C(CC1CCCCN1c1cc(Cl)nc(-n2ccnc2)n1)NCc1ccc2c(c1)OCO2 (stereo not given) | 0.49 | inactive | 5 | 9 | 1100 |
| CNC(=O)N1CCN(c2ccnc(-n3ccnc3)n2)C(CC(=O)NCc2ccc3c(c2)OCO3)C1 (stereo not given) | 1 | inactive | 4 | 450 | > 250 |
| O=C(CC1CCCCN1c1cc(C(F)(F)F)nc(-n2ccnc2)n1)NCc1ccc2c(c1)OCO2 (stereo not given) | 180 | inactive | > 31 | 320 | > 310 |
| O=C(CC1CCCCN1c1ccnc(-n2ccnc2)n1)NCc1ccccn1 (stereo not given) |  | inactive |  |  |  |
| Nc1ccc(CNC(=O)CC2CCCCN2c2ccnc(-n3ccnc3)n2)cc1 (stereo not given) |  | inactive |  | 850 |  |
| COC(=O)N1CCN(c2cc(C)nc(-n3ccnc3)n2)CC1CC(=O)NCc1ccc2c(c1)OCO2 (stereo not given) | 5.4 | inactive | 50 | 420 | > 200 |
| O=C(CC1CCCCN1c1ccnc(-n2ccnc2)n1)NCc1ccccc1 (stereo not given) |  | inactive |  | 440 |  |
| O=C(CC1CN(C(=O)Nc2ccccc2)CCN1c1ccnc(-n2ccnc2)n1)NCc1ccc2c(c1)OCO2 (stereo not given) | 0.87 | inactive | 3 | 25 | 350 |
| O=C(CC1CNCCN1c1ccnc(-n2ccnc2)n1)NCc1ccc2c(c1)OCO2 (stereo not given) | 0.55 | inactive | 7 | 70 | 1200 |
| N#Cc1ccc(CNC(=O)CC2CCCCN2c2ccnc(-n3ccnc3)n2)cc1 (stereo not given) |  | inactive |  | > 1000 |  |
| Cc1cc(N2CCN(C)C(CC(=O)NCc3ccc4c(c3)OCO4)C2)nc(-n2ccnc2)n1 (stereo not given) | 12 | inactive | 72 | 340 | > 350 |
| O=C(CC1CCCCN1c1ccnc(-n2ccnc2)n1)NCc1ccc(C(F)(F)F)cc1 (stereo not given) | 150 | inactive | 3 | 260 | 70 |
| Cc1cc(N2CCN(S(C)(=O)=O)C(CC(=O)NCc3ccc4c(c3)OCO4)C2)nc(-n2ccnc2)n1 (stereo not given) | 12 | inactive |  | > 1000 |  |
| CC(=O)N1CCN(c2ccnc(-n3ccnc3)n2)C(CC(=O)NCc2ccc3c(c2)OCO3)C1 (stereo not given) | 1 | inactive | 3 | 320 | > 10 |
| COc1ccc(CCNC(=O)CC2CCCCN2c2ccnc(-n3ccnc3)n2)cc1OC (stereo not given) | 12 | inactive | 1 | 680 | 120 |
| Cc1cc(N2CCCCC2CC(=O)NCc2ccc3c(c2)OCO3)nc(-n2ccnc2)n1 (stereo not given) | 4.1 | inactive | 5 | 16 | 1200 |
| O=C(CC1CN(C(=O)Oc2ccccc2)CCN1c1ccnc(-n2ccnc2)n1)NCc1ccc2c(c1)OCO2 (stereo not given) | 1.4 | inactive | 5 | 16 | 700 |
| O=C(CC1CCCCN1c1cccc(-n2ccnc2)c1)NCc1ccc2c(c1)OCO2 (stereo not given) | 77 | inactive |  |  |  |
| O=C(CC1CCCCN1c1ccnc(-n2ccnc2)n1)NCc1ccc(Cl)cc1 (stereo not given) |  | inactive |  | 160 |  |
| CN1CCN(c2ccnc(-n3ccnc3)n2)C(CC(=O)NCc2ccc3c(c2)OCO3)C1 (stereo not given) | 0.48 | inactive | 2 | 11 | 1300 |
| O=C(CC1CCCCCN1c1ccnc(-n2ccnc2)n1)NCc1ccc2c(c1)OCO2 (stereo not given) | 2 | inactive |  |  |  |

| Compound | IC50 [1] [nM] | Activity [2] | Ratio IC50 (BSC-1 [3]) | IC50 [4] [nM] | Ratio IC50 (BSC-1 [5]) |
| --- | --- | --- | --- | --- | --- |
| CN(C)c1ccc(CNC(=O)CC2CCCCN2c2ccnc(-n3ccnc3)n2)cc1 (stereo not given) | 66 | inactive | 29 | 245 | 86 |
| COc1ccc(NC(=O)CC2CCCCN2c2ccnc(-n3ccnc3)n2)cc1OC (stereo not given) |  | inactive |  | 1800 |  |
| O=C(CC1CN(C(=O)c2ccco2)CCN1c1ccnc(-n2ccnc2)n1)NCc1ccc2c(c1)OCO2 (stereo not given) | 0.67 | inactive | 6 | 48 | 1000 |
| O=C(CC1CN(C(=O)COCc2ccccc2)CCN1c1ccnc(-n2ccnc2)n1)NCc1ccc2c(c1)OCO2 (stereo not given) | 0.5 | inactive | 11 | 28 | 1220 |
| Cc1cc(N2CCNC(CC(=O)NCc3ccc4c(c3)OCO4)C2)nc(-n2ccnc2)n1 (stereo not given) | 100 | inactive |  | > 1000 |  |
| COc1ccc(CNC(=O)CC2CCCCN2c2ccnc(-n3ccnc3)n2)cc1OC (stereo not given) |  | inactive |  | 110 |  |
| COc1cc(CNC(=O)CC2CCCCN2c2ccnc(-n3ccnc3)n2)cc(OC)c1OC (stereo not given) | > 100 | inactive |  |  |  |
| O=C(CC1CN(S(=O)(=O)c2ccccc2)CCN1c1ccnc(-n2ccnc2)n1)NCc1ccc2c(c1)OCO2 (stereo not given) | 2.7 | inactive | 9 | 34 | 1100 |
| CC(=O)N1CCN(c2cc(C)nc(-n3ccnc3)n2)CC1CC(=O)NCc1ccc2c(c1)OCO2 (stereo not given) | 8.5 | inactive | > 32 | 340 | > 320 |
| O=C(CC1CN(c2cccc(F)n2)CCN1c1ccnc(-n2ccnc2)n1)NCc1ccc2c(c1)OCO2 (stereo not given) | 0.28 | inactive | 6 | 10 | 850 |
| O=C(CC1CCCCN1c1ccnc(-n2ccnc2)n1)NCc1ccc([N+](=O)[O-])cc1 (stereo not given) | 168 | inactive | > 10 | 940 | 74 |
| CCOC(=O)CN1CCN(c2ccnc(-n3ccnc3)n2)C(CC(=O)NCc2ccc3c(c2)OCO3)C1 (stereo not given) | 0.93 | inactive | 5 | 4.9 | 1700 |
| O=C(CC1CN(Cc2ccco2)CCN1c1ccnc(-n2ccnc2)n1)NCc1ccc2c(c1)OCO2 (stereo not given) | 0.58 | inactive | 2 | 13 | 1100 |
| Cc1cc(N2CCC[C@H]2C(=O)NCCc2ccc3c(c2)OCO3)nc(-n2ccnc2)n1 | 6400 | inactive |  |  |  |
| O=C(CC1CN(C(=O)c2ccccc2)CCN1c1ccnc(-n2ccnc2)n1)NCc1ccc2c(c1)OCO2 (stereo not given) | 0.5 | inactive | 4 | 85 | 220 |
| COc1ccc(CNC(=O)CC2CCCCN2c2ccnc(-n3ccnc3)n2)cc1 (stereo not given) |  | inactive |  | 23 |  |
| COc1ccccc1CNC(=O)CC1CCCCN1c1ccnc(-n2ccnc2)n1 (stereo not given) |  | inactive |  | 500 |  |
| NS(=O)(=O)c1ccc(CNC(=O)CC2CCCCN2c2ccnc(-n3ccnc3)n2)cc1 (stereo not given) |  | inactive |  | > 330 |  |
| Cc1cc(N2CCN(C(=O)C(C)C)[C@@H](CC(=O)NCc3ccc4c(c3)OCO4)C2)nc(-n2ccnc2)n1 | 300 | inactive |  | > 1000 |  |
| CN(Cc1ccccc1)C(=O)CC1CCCCN1c1ccnc(-n2ccnc2)n1 (stereo not given) |  | inactive |  |  |  |
| CS(=O)(=O)c1ccc(CNC(=O)CC2CCCCN2c2ccnc(-n3ccnc3)n2)cc1 (stereo not given) |  | inactive |  | 940 |  |
| O=C(CC1COCCN1c1ccnc(-n2ccnc2)n1)NCc1ccc2c(c1)OCO2 (stereo not given) | 0.5 | inactive |  |  |  |
| CS(=O)(=O)Nc1ccc(CNC(=O)CC2CCCCN2c2ccnc(-n3ccnc3)n2)cc1 (stereo not given) |  | inactive |  | > 1000 |  |
| CN(C)c1cccc2c(S(=O)(=O)N3CCN(c4ccnc(-n5ccnc5)n4)C(CC(=O)NCc4ccc5c(c4)OCO5)C3)cccc12 (stereo not given) | 1.1 | inactive |  |  |  |
| O=C(CC1CCCCN1c1ccnc(-n2ccnc2)n1)NC(c1ccccc1)c1ccccc1 (stereo not given) |  | inactive |  |  |  |
| CNC(=O)CC1CCCCN1c1ccnc(-n2ccnc2)n1 (stereo not given) | > 100 | inactive |  |  |  |
| Cc1ccc(CNC(=O)CC2CCCCN2c2ccnc(-n3ccnc3)n2)cc1 (stereo not given) |  | inactive |  | 274 |  |
